# Assay results reported in PubChem BioAssay.
# Unmarked numbers belong to inactive results.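 The calls were made as follows, unless noted: active = fluorescence slope after compound addition differing from the mean of all tested samples at 99.7% confidence, mostly higher but some lower; inactive = the rest.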 Where a SMILES comes first, the peptide text is derived from it. The star is where a group is joined. Boc = CC(C)(C)OC(=O)*
# Biological target: Muscarinic acetylcholine receptor M4 (Homo sapiens) (UniProt P08173)
# Assay: M4-linked GIRK flux change, two-sided – cell-based, HEK293 M4/GIRK, thallium flux, BTC-AM, M4 allosteric agonist project, primary screen (AID 625);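 also: thallium influx through GIRK channels coupled to M4 in HEK293 cells with BTC-AM dye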
# Conditions: at 10 µM, actives lie on both sides
# Procedure, shortened: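 Material: HEK293 cells with M4 receptor and GIRK channels; Times: cells overnight at 37 °C, BTC-AM loading 1 h, reads 2 min total; Technique: kinetic BTC-AM fluorescence sampled at 1 Hz, 10 s pre-addition baseline; Read-out basis: slope over 15–24 s of trace normalized to starting intensity; Controls: carbachol positive, DMSO negative.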
# Sequence of Muscarinic acetylcholine receptor M4 (Homo sapiens) (P08173 whole entry, looked up): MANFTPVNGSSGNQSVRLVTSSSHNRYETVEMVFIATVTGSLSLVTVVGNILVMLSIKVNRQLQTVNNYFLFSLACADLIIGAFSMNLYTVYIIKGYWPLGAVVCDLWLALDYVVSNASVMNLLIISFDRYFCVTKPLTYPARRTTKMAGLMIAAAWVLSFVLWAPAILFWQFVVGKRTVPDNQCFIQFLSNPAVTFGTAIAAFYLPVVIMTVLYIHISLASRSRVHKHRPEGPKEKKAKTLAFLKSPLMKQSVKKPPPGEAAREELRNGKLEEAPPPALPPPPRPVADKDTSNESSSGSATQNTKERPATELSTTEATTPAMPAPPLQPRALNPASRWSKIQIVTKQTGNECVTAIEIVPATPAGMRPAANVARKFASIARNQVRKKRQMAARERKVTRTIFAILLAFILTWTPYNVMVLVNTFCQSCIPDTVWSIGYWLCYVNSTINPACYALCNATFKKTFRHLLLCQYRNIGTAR
row,Structure (SMILES),fluorescence slope
1,Cc1nc2ccccc2c(=O)n1NC(=O)c1c(O)c2c(n(CC(C)C)c1=O)CCCC2,0.00523
2,CCN(CC)C(=O)C1=C(C)NC(=O)NC1c1c(F)cccc1Cl (stereo not given),0.00392
3,COc1ccccc1OCc1ccc(C(=O)OCC2CCCO2)o1 (stereo not given),0.00535
4,Cc1nc(CNS(=O)(=O)c2ccc3c(c2)OCCO3)cs1,0.00404
5,c1ccc(CC2CCN(Cc3nc(-c4ccccc4)no3)CC2)cc1,0.00542
6,CC(C)(C)OC(=O)N1CCCC1C(=O)N1CCCC1C(=O)N1CCCC1C(=O)O (stereo not drawn) (Boc-Pro-Pro-Pro-OH; configuration not given here),0.00689
7,Cc1[nH]c(=O)[nH]c(=O)c1S(=O)(=O)N1CCN(c2cccc(Cl)c2)CC1,0.0059
8,Cc1csc(SCC(=O)NC(=O)NCc2ccccc2)n1,0.0067
9,O=C1CC(N2CCC(C(=O)N3CCCCC3)CC2)C(=O)N1 (stereo not given),0.00558
10,COc1ccc(S(=O)(=O)NC2CCCCC2)c(C)c1C,0.00523
11,O=C(NCc1ccccn1)c1ccc2nc(-c3ccco3)c(-c3ccco3)nc2c1,0.00242
12,CN1CCCN(C(=O)c2cc(=O)[nH]c3ccccc23)c2nc3ccccc3nc21,0.00653
13,COc1cc2c(cc1OC)CN(C(=O)COc1ccc(C#N)cc1)CC2,0.00682
14,Cc1noc(C)c1C(=O)OCC(=O)Nc1ccccc1C(=O)NC(C)c1ccccc1 (stereo not given),0.00545
15,CCc1c(C)nc(N2CCN(Cc3ccccc3)CC2)[nH]c1=O,0.00476
16,CCOc1ccc(CCNC(=O)CCc2nc(-c3ccc(OC)cc3)no2)cc1OCC,0.00633
17,O=C(O)CCCNS(=O)(=O)c1ccc(NCc2ccccc2)c(C(=O)O)c1,0.00502
18,CN1CCN(C(=O)c2ccccc2N(Cc2ccccc2)S(C)(=O)=O)CC1,0.00748
19,Cc1nc(=S)n(-c2ccccc2)[nH]1,0.00665
20,Cc1ccc(S(=O)(=O)Cc2ccc(C(=O)NCCCN3CCN(C)CC3)o2)cc1,0.00533

row,Structure (SMILES),fluorescence slope
1,COc1cccc(-n2c(C)nc3c(cnn3-c3ccc(Cl)cc3)c2=O)c1,0.00702
2,CC1(C)CC(=O)C(C=NCCc2ccc(S(N)(=O)=O)cc2)=C(O)C1,0.00589
3,Cc1oc(-c2ccccc2)cc1C(N)=O,0.0055
4,O=C(Nc1ccc(N2CCOCC2)c(F)c1)c1ccncc1,0.00591
5,COCn1c(COc2ccccc2)nc2ccccc21,0.00599
6,COc1ccc(OC)c(C2=NOC(C(=O)NCCN3CCOCC3)C2)c1 (stereo not given),0.00547
7,Cc1cc(C(=O)Nc2cc(C)n(Cc3ccc(Cl)cc3)n2)no1,0.0053
8,Cc1cc(C(=O)CSCc2nnc3n(CCC(C)C)c(=O)c4ccccc4n23)c(C)n1C,0.00507
9,COc1ccc(-c2[nH]nc3c2C(c2ccccc2OC(=O)N2CCOCC2)C(C#N)=C(N)O3)cc1 (stereo not given),0.00609
10,COC(=O)c1ccccc1NC(=O)Nc1cc(C)cc(C)n1,0.00537
11,CCOC(=O)C1CCCN(Cc2nc(N)nc(Nc3ccccc3)n2)C1 (stereo not given),0.0052
12,COCC(=O)Nc1sc2c(c1C(=O)OC)C(C(=O)OC)CC2 (stereo not given),0.00577
13,Cc1ccnc(NC(=O)CCC(=O)N(CC(=O)NC2CCCCC2)c2cccc(C)c2C)c1,0.00484
14,Cc1ccc(NC(=O)C2CCCN2C(=O)Oc2ccccc2)cc1 (stereo not given),0.00654
15,c1ccc2[nH]c(CSc3nnc(-c4ccncc4)o3)nc2c1,0.00421
16,Cc1ccc(-c2c3c(=O)n(C)c(=O)n(C)c3cn2CCCN2CCOCC2)cc1,0.00744
17,CCOc1ccc(NC(=O)CN(C)S(=O)(=O)c2cccs2)cc1,0.00617
18,CCn1ncc(C2=NOC(C(=O)NCc3ccc(Cl)cc3)C2)c1C (stereo not given),0.0055
19,CCOC(=O)C1CCCN(C(=O)c2ccc(CS(=O)(=O)Cc3ccccc3C)o2)C1 (stereo not given),0.00695
20,CC(C)C(=O)Nc1nnc(CCc2nnc(NC(=O)C(C)C)s2)s1,0.00508

# System: not listed separately
# Assay: blockers of RIG-like receptor reporter activation – cell-based, Sendai virus stimulus, luciferase, 10K MLSCN set, TLR/RLR signaling modifier project, primary screen (AID 602276;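 active = inhibition at or above 50% at 10 µM; inactive = inhibition below 50%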;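 also: firefly luciferase from ISG56 promoter only with Renilla not read in this screen; 0% = Sendai virus plus DMSO and 100% = medium plus DMSO without virus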)
# Conditions: HEK293 RL24 IRF3 luciferase reporter, at 10 µM, active compounds read high
row,Structure (SMILES),inhibition [%]
1,Cc1nc2ccccc2c(=O)n1NC(=O)c1c(O)c2c(n(CC(C)C)c1=O)CCCC2,18.5
2,CCN(CC)C(=O)C1=C(C)NC(=O)NC1c1c(F)cccc1Cl (stereo not given),7.67
3,COc1ccccc1OCc1ccc(C(=O)OCC2CCCO2)o1 (stereo not given),-10.8
4,Cc1nc(CNS(=O)(=O)c2ccc3c(c2)OCCO3)cs1,-8.22
5,c1ccc(CC2CCN(Cc3nc(-c4ccccc4)no3)CC2)cc1,5.55
6,CC(C)(C)OC(=O)N1CCCC1C(=O)N1CCCC1C(=O)N1CCCC1C(=O)O (stereo not drawn) (Boc-Pro-Pro-Pro-OH; configuration not given here),5.97
7,Cc1[nH]c(=O)[nH]c(=O)c1S(=O)(=O)N1CCN(c2cccc(Cl)c2)CC1,-13.2
8,Cc1csc(SCC(=O)NC(=O)NCc2ccccc2)n1,15.1
9,O=C1CC(N2CCC(C(=O)N3CCCCC3)CC2)C(=O)N1 (stereo not given),19.9
10,COc1ccc(S(=O)(=O)NC2CCCCC2)c(C)c1C,20.3
11,O=C(NCc1ccccn1)c1ccc2nc(-c3ccco3)c(-c3ccco3)nc2c1,10.9
12,CN1CCCN(C(=O)c2cc(=O)[nH]c3ccccc23)c2nc3ccccc3nc21,16.3
13,COc1cc2c(cc1OC)CN(C(=O)COc1ccc(C#N)cc1)CC2,6.14
14,Cc1noc(C)c1C(=O)OCC(=O)Nc1ccccc1C(=O)NC(C)c1ccccc1 (stereo not given),9.57
15,CCc1c(C)nc(N2CCN(Cc3ccccc3)CC2)[nH]c1=O,17.7
16,CCOc1ccc(CCNC(=O)CCc2nc(-c3ccc(OC)cc3)no2)cc1OCC,12.2
17,O=C(O)CCCNS(=O)(=O)c1ccc(NCc2ccccc2)c(C(=O)O)c1,10.5
18,CN1CCN(C(=O)c2ccccc2N(Cc2ccccc2)S(C)(=O)=O)CC1,-0.336
19,Cc1nc(=S)n(-c2ccccc2)[nH]1,11.3
20,Cc1ccc(S(=O)(=O)Cc2ccc(C(=O)NCCCN3CCN(C)CC3)o2)cc1,14.1

row,Structure (SMILES),inhibition [%]
1,COc1cccc(-n2c(C)nc3c(cnn3-c3ccc(Cl)cc3)c2=O)c1,-4.02
2,CC1(C)CC(=O)C(C=NCCc2ccc(S(N)(=O)=O)cc2)=C(O)C1,13.2
3,Cc1oc(-c2ccccc2)cc1C(N)=O,15.1
4,O=C(Nc1ccc(N2CCOCC2)c(F)c1)c1ccncc1,-9.16
5,COCn1c(COc2ccccc2)nc2ccccc21,-20.6
6,COc1ccc(OC)c(C2=NOC(C(=O)NCCN3CCOCC3)C2)c1 (stereo not given),17.7
7,Cc1cc(C(=O)Nc2cc(C)n(Cc3ccc(Cl)cc3)n2)no1,-11.3
8,Cc1cc(C(=O)CSCc2nnc3n(CCC(C)C)c(=O)c4ccccc4n23)c(C)n1C,14.8
9,COc1ccc(-c2[nH]nc3c2C(c2ccccc2OC(=O)N2CCOCC2)C(C#N)=C(N)O3)cc1 (stereo not given),25.8
10,COC(=O)c1ccccc1NC(=O)Nc1cc(C)cc(C)n1,6.32
11,CCOC(=O)C1CCCN(Cc2nc(N)nc(Nc3ccccc3)n2)C1 (stereo not given),22.1
12,COCC(=O)Nc1sc2c(c1C(=O)OC)C(C(=O)OC)CC2 (stereo not given),-8.7
13,Cc1ccnc(NC(=O)CCC(=O)N(CC(=O)NC2CCCCC2)c2cccc(C)c2C)c1,13.1
14,Cc1ccc(NC(=O)C2CCCN2C(=O)Oc2ccccc2)cc1 (stereo not given),5.65
15,c1ccc2[nH]c(CSc3nnc(-c4ccncc4)o3)nc2c1,7.74
16,Cc1ccc(-c2c3c(=O)n(C)c(=O)n(C)c3cn2CCCN2CCOCC2)cc1,10.9
17,CCOc1ccc(NC(=O)CN(C)S(=O)(=O)c2cccs2)cc1,-60.5
18,CCn1ncc(C2=NOC(C(=O)NCc3ccc(Cl)cc3)C2)c1C (stereo not given),2.33
19,CCOC(=O)C1CCCN(C(=O)c2ccc(CS(=O)(=O)Cc3ccccc3C)o2)C1 (stereo not given),-2.6
20,CC(C)C(=O)Nc1nnc(CCc2nnc(NC(=O)C(C)C)s2)s1,14.6
